# The source made the active and inactive calls. No cut-off for these calls is given here.
# Experiments:
# Format in all cases: functional
# LOX IMVI = test: Growth inhibition of human LOXIMVI cells at 10 uM after 48 hrs by coulter counter method
# How it was run: (§1)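 NCI 60-cell-line panel, single dose. Compound dissolved first in DMSO, then diluted in phosphate-buffered saline so that every final dilution held under 1% DMSO. Duplicate wells received cells at 6 × 10⁴ cells/ml. Controls held PBS/DMSO at the same dilution. Plates were incubated 48 h at 37 °C under 5% CO₂. Cells were then diluted 10-fold in saline and counted on a Coulter counter, with counts corrected for the dilution. Results are given as percent growth inhibition.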
# NCI-H322M = test: Growth inhibition of human NCI-H322M cells at 10 uM after 48 hrs by coulter counter method; conditions: read-out: GI; how it was run: as §1
# K562 = test: Growth inhibition of human K562 cells at 10 uM after 48 hrs by coulter counter method; conditions: K562, 48 h, read-out: GI; how it was run: as §1
# HT-29 = test: Growth inhibition of human HT-29 cells at 10 uM after 48 hrs by coulter counter method; conditions: HT-29, 48 h, read-out: GI; how it was run: as §1
# HCT-15 = test: Growth inhibition of human HCT15 cells at 10 uM after 48 hrs by coulter counter method; conditions: HCT-15, 48 h, read-out: GI; how it was run: as §1
# U-251 = test: Growth inhibition of human U251 cells at 10 uM after 48 hrs by coulter counter method; conditions: U-251, 48 h, read-out: GI; how it was run: as §1
# [1] = Growth inhibition of human leukemia cells after 48 hrs by coulter counter method; conditions: Leukemia cell
# How it was run: (§2)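 NCI 60-line panel cells. Compound is dissolved in DMSO and diluted in phosphate-buffered saline, with final DMSO below 1%. It is added in duplicate wells to cultures at 6 × 10⁴ cells/ml and held at 37 °C, 5% CO₂, humidified, for 48 h. Cells are diluted 10-fold in saline, counted by Coulter counter and dilution-corrected. Vehicle controls contain PBS plus DMSO.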
# T47D = test: Growth inhibition of human T47D cells at 10 uM after 48 hrs by coulter counter method; conditions: read-out: GI; how it was run: as §1
# SR = test: Growth inhibition of human SR cells at 10 uM after 48 hrs by coulter counter method; conditions: read-out: GI; how it was run: as §1
# OVCAR-8 = test: Growth inhibition of human OVCAR8 cells at 10 uM after 48 hrs by coulter counter method; conditions: OVCAR-8, 48 h, read-out: GI; how it was run: as §1
# SNB-19 = test: Growth inhibition of human SNB19 cells at 10 uM after 48 hrs by coulter counter method; conditions: SNB-19, 48 h, read-out: GI; how it was run: as §1
# CAKI-1 = test: Growth inhibition of human Caki1 cells at 10 uM after 48 hrs by coulter counter method; how it was run: as §1
# SK-MEL-28 = test: Growth inhibition of human SK-MEL-28 cells at 10 uM after 48 hrs by coulter counter method; conditions: SK-MEL-28, 48 h, read-out: GI; how it was run: as §1
# Melanoma cell = test: Growth inhibition of human Melanoma cells after 48 hrs by coulter counter method; how it was run: as §2
# MCF7 = test: Growth inhibition of human MCF7 cells at 10 uM after 48 hrs by coulter counter method; conditions: MCF7, 48 h, read-out: GI; how it was run: as §1
# NCI-H226 = test: Growth inhibition of human NCI-H226 cells at 10 uM after 48 hrs by coulter counter method; conditions: NCI-H226, 48 h, read-out: GI; how it was run: as §1
# SF-295 = test: Growth inhibition of human SF295 cells at 10 uM after 48 hrs by coulter counter method; conditions: SF-295, 48 h, read-out: GI; how it was run: as §1
# PC-3 = test: Growth inhibition of human PC3 cells at 10 uM after 48 hrs by coulter counter method; conditions: PC-3, 48 h, read-out: GI; how it was run: as §1
# M14 = test: Growth inhibition of human M14 cells at 10 uM after 48 hrs by coulter counter method; conditions: M14, 48 h, read-out: GI; how it was run: as §1
# SN12C = test: Growth inhibition of human SN12C cells at 10 uM after 48 hrs by coulter counter method; conditions: read-out: GI; how it was run: as §1
# KM12 = test: Growth inhibition of human KM12 cells at 10 uM after 48 hrs by coulter counter method; conditions: KM12, 48 h, read-out: GI; how it was run: as §1
# Malme-3M = test: Growth inhibition of human MALME-3M cells at 10 uM after 48 hrs by coulter counter method; how it was run: as §1
# A549 = test: Growth inhibition of human A549 cells at 10 uM after 48 hrs by coulter counter method; conditions: A549, 48 h, read-out: GI; how it was run: as §1
# NSCLC = test: Growth inhibition of human NSCLC cells after 48 hrs by coulter counter method; how it was run: as §2
# RPMI-8226 = test: Growth inhibition of human RPMI8226 cells at 10 uM after 48 hrs by coulter counter method; conditions: RPMI-8226, 48 h, read-out: GI; how it was run: as §1
# NCI/ADR-RES = test: Growth inhibition of human NCI/ADR-RES cells at 10 uM after 48 hrs by coulter counter method; conditions: read-out: GI; how it was run: as §1
# IGROV-1 = test: Growth inhibition of human IGROV1 cells at 10 uM after 48 hrs by coulter counter method; how it was run: as §1
# MDA-MB-435 = test: Growth inhibition of human MDA-MB-435 cells at 10 uM after 48 hrs by coulter counter method; conditions: MDA-MB-435, 48 h, read-out: GI; how it was run: as §1
# CCRF-CEM = test: Growth inhibition of human CCRF-CEM cells at 10 uM after 48 hrs by coulter counter method; conditions: read-out: GI; how it was run: as §1
# TK-10 = test: Growth inhibition of human TK10 cells at 10 uM after 48 hrs by coulter counter method; conditions: TK-10, 48 h, read-out: GI; how it was run: as §1
# SK-MEL-5 = test: Growth inhibition of human SK-MEL-5 cells at 10 uM after 48 hrs by coulter counter method; conditions: SK-MEL-5, 48 h, read-out: GI; how it was run: as §1
# SK-MEL-2 = test: Growth inhibition of human SK-MEL-2 cells at 10 uM after 48 hrs by coulter counter method; conditions: SK-MEL-2, 48 h, read-out: GI; how it was run: as §1
# EKVX = test: Growth inhibition of human EKVX cells at 10 uM after 48 hrs by coulter counter method; conditions: read-out: GI; how it was run: as §1
# MOLT-4 = test: Growth inhibition of human MOLT4 cells at 10 uM after 48 hrs by coulter counter method; conditions: MOLT-4, 48 h, read-out: GI; how it was run: as §1
# [2] = Growth inhibition of human ovarian cancer cells after 48 hrs by coulter counter method; conditions: Cancer cell lines; how it was run: as §2
# HCT-116 = test: Growth inhibition of human HCT116 cells at 10 uM after 48 hrs by coulter counter method; conditions: HCT-116, 48 h, read-out: GI; how it was run: as §1
# UACC-62 = test: Growth inhibition of human UACC62 cells at 10 uM after 48 hrs by coulter counter method; conditions: UACC-62, 48 h, read-out: GI; how it was run: as §1
# BT-549 = test: Growth inhibition of human BT549 cells at 10 uM after 48 hrs by coulter counter method; conditions: BT-549, 48 h, read-out: GI; how it was run: as §1
# [3] = read-out: LC50 (the source's name)
compound,measurement,setting,value
O=C1CN2N=C(c3ccccc3)SC2=N1,growth inhibition (GI),LOX IMVI,Active
same,inhibition of growth at 10 µM,NCI-H322M,22.1%
same,inhibition of growth at 10 µM,K562,34.8%
same,inhibition of growth at 10 µM,HT-29,36.2%
same,inhibition of growth at 10 µM,HCT-15,44.8%
same,inhibition of growth at 10 µM,U-251,58.3%
same,GI50,[1],4.1 µM
same,TGI,[1],25.9 µM
same,CC50,[1]; [3],> 100 µM
same,inhibition of growth at 10 µM,T47D,33.2%
same,inhibition of growth at 10 µM,SR,36.3%
same,inhibition of growth at 10 µM,OVCAR-8,35.3%
same,inhibition of growth at 10 µM,SNB-19,23.2%
same,growth inhibition (GI),CAKI-1,Active
same,inhibition of growth at 10 µM,SK-MEL-28,10.4%
same,GI50,Melanoma cell,8 µM
same,LC50,Melanoma cell,51.4 µM
same,TGI,Melanoma cell,20.1 µM
same,inhibition of growth at 10 µM,MCF7,46.4%
same,inhibition of growth at 10 µM,NCI-H226,27.7%
same,inhibition of growth at 10 µM,SF-295,90.6%
same,inhibition of growth at 10 µM,PC-3,30.1%
same,inhibition of growth at 10 µM,M14,30.2%
same,inhibition of growth at 10 µM,SN12C,32.9%
same,inhibition of growth at 10 µM,KM12,21.8%
same,growth inhibition (GI),Malme-3M,Active
same,inhibition of growth at 10 µM,A549,39.2%
same,GI50,NSCLC,9.7 µM
same,TGI,NSCLC,20.7 µM
same,CC50,NSCLC; [3],55.7 µM
same,inhibition of growth at 10 µM,RPMI-8226,72.2%
same,inhibition of growth at 10 µM,NCI/ADR-RES,17.9%
same,growth inhibition (GI),IGROV-1,Active
same,inhibition of growth at 10 µM,MDA-MB-435,30.4%
same,inhibition of growth at 10 µM,CCRF-CEM,88.2%
same,inhibition of growth at 10 µM,TK-10,25.4%
same,inhibition of growth at 10 µM,SK-MEL-5,35.2%
same,inhibition of growth at 10 µM,SK-MEL-2,14.1%
same,inhibition of growth at 10 µM,EKVX,94.5%
same,inhibition of growth at 10 µM,MOLT-4,37.5%
same,GI50,[2],7.7 µM
same,TGI,[2],33.5 µM
same,CC50,[2]; [3],83.9 µM
same,inhibition of growth at 10 µM,HCT-116,42.6%
same,inhibition of growth at 10 µM,UACC-62,27.8%
same,inhibition of growth at 10 µM,BT-549,53.4%

# Reference: ChEMBL document CHEMBL1926577, “Novel 1,3,4-heterodiazole analogues: synthesis and in-vitro antitumor activity” (2012)
